Type in all cases: functional
Test [1] can be described thus: Concentration of compound provoking 50% inhibition on growth of Leishmania donovani promastigotes. To be noted: read-out: I50. Summed up:
(§1)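 L. donovani LRC L-52 promastigotes were grown at 26 °C in 45% DMEM plus 45% RPMI 1640 (25 mM HEPES, pH 7.4) with 10% heat-inactivated FCS and antibiotics. Compound was added one day after seeding. Cells were counted by hemacytometer 3 days later, in duplicate flasks at two dilutions each, against untreated cultures. IC50 is the mean of five independent experiments.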

Test [2] has as its system Leishmania donovani. The test is described as follows: Percent inhibition on the biosynthesis of DNA of promastigotes of Leishmania donovani at 53 uM concentration. Summed up:
(§2)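 Promastigotes (5 x 10^6 cells/mL) were incubated with or without compound for 4 h, then pulsed for 1 h with a labelled precursor: [methyl-3H]thymidine 2.5 µCi/mL for DNA, [5-3H]uridine 2.5 µCi/mL for RNA, or [4,5-3H]leucine 5 µCi/mL for protein. Cells were washed in cold PBS and fractionated with TCA (cold-soluble pool, hot-soluble nucleic acid, insoluble protein). Protein was measured by Lowry.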

For test [3], the system named is Leishmania donovani. Put plainly: Percent inhibition on the biosynthesis of RNA of promastigotes of Leishmania donovani at 26.6 uM concentration. Summed up:
as §2

The subject of test [4] is Leishmania donovani. The test is described as follows: Percent inhibition on the biosynthesis of RNA of promastigotes of Leishmania donovani at 53 uM concentration. The essentials:
as §2

Test [5] concerns Leishmania donovani. The test is described as follows: Percent inhibition on the biosynthesis of proteins of promastigotes of Leishmania donovani at 26.6 uM concentration. The essentials: as §2
Test [6] concerns Leishmania donovani. The test is described as follows: Percent inhibition on the growth of the promastigotes of Leishmania donovani at 26.6 uM concentration.
Test [7] relates to Leishmania donovani. Put plainly: Percent inhibition on the growth of the promastigotes of Leishmania donovani at 53 uM concentration.
Test [8] has as its system Leishmania donovani. The test is described as follows: Concentration of compound provoking >99% irreversible after removal of drugs from culture medium inhibition on growth of Leishmania donovani promastigotes multiplication. The essentials: (§3)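 Strain LRC L-52 promastigotes were exposed to compound for 3 days at 26 °C in DMEM/RPMI 1640 (HEPES, pH 7.4) with 10% heat-inactivated FCS. Cells were then centrifuged, washed free of drug and resuspended in fresh medium. They were counted by hemacytometer after 3 more days. The value is the concentration giving >99% irreversible growth inhibition.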

For test [9], the system named is Leishmania donovani. Put plainly: Percent inhibition on the biosynthesis of DNA of promastigotes of Leishmania donovani at 26.6 uM concentration. The essentials:
as §2

Test [10] in a line: Concentration of compound provoking 50% inhibition on growth of Leishmania donovani promastigotes multiplication. Conditions: read-out: I50. The essentials: as §1
Test [11] deals with Leishmania donovani. Put plainly: Percent inhibition on the biosynthesis of proteins of promastigotes of Leishmania donovani at 53 uM concentration. The essentials:
as §2

Test [12] deals with Leishmania donovani. The test is described as follows: Concentration of compound provoking >99% irreversible after removal of drugs from culture medium inhibition on growth of Leishmania donovani promastigotes. The essentials:
as §3

The subject of test [13] is Leishmania donovani. Put plainly: Percent inhibition on the biosynthesis of DNA of promastigotes of Leishmania donovani at 37 uM concentration. Summed up:
as §2

The subject of test [14] is Leishmania donovani. Put plainly: Percent inhibition on the biosynthesis of RNA of promastigotes of Leishmania donovani at 3.7 uM concentration. Summed up: as §2
Test [15] concerns Leishmania donovani. The test is described as follows: Percent inhibition on the biosynthesis of RNA of promastigotes of Leishmania donovani at 37 uM concentration. The essentials:
as §2

Test [16] deals with Leishmania donovani. Put plainly: Percent inhibition on the biosynthesis of proteins of promastigotes of Leishmania donovani at 3.7 uM concentration. Summed up: as §2
The test system of test [17] is Leishmania donovani. Put plainly: Percent inhibition on the biosynthesis of proteins of promastigotes of Leishmania donovani at 37 uM concentration. Summed up: as §2
In test [18] the test system is Leishmania donovani. The test is described as follows: Percent inhibition on the growth of the promastigotes of Leishmania donovani at 3.7 uM concentration.
The test system of test [19] is Leishmania donovani. The test is described as follows: Percent inhibition on the biosynthesis of DNA of promastigotes of Leishmania donovani at 3.7 uM concentration. The essentials:
as §2

In test [20] the test system is Leishmania donovani. Put plainly: Percent inhibition on the growth of the promastigotes of Leishmania donovani at 37 uM concentration.
The test system of test [21] is Leishmania donovani. The test is described as follows: Percent inhibition on the biosynthesis of DNA of promastigotes of Leishmania donovani at 5.25 uM concentration. Summed up:
as §2

Test [22] concerns Leishmania donovani. Put plainly: Percent inhibition on the biosynthesis of RNA of promastigotes of Leishmania donovani at 17.5 uM concentration. Summed up:
as §2

Test [23] has as its system Leishmania donovani. The test is described as follows: Percent inhibition on the biosynthesis of RNA of promastigotes of Leishmania donovani at 3.5 uM concentration. The essentials: as §2
The test system of test [24] is Leishmania donovani. Put plainly: Percent inhibition on the biosynthesis of RNA of promastigotes of Leishmania donovani at 5.25 uM concentration. Summed up:
as §2

In test [25] the test system is Leishmania donovani. Put plainly: Percent inhibition on the biosynthesis of proteins of promastigotes of Leishmania donovani at 17.5 uM concentration. The essentials: as §2
For test [26], the system named is Leishmania donovani. The test is described as follows: Percent inhibition on the biosynthesis of proteins of promastigotes of Leishmania donovani at 3.5 uM concentration. Summed up: as §2
Test [27] deals with Leishmania donovani. Put plainly: Percent inhibition on the biosynthesis of proteins of promastigotes of Leishmania donovani at 5.25 uM concentration. The essentials: as §2
Test [28] concerns Leishmania donovani. The test is described as follows: Percent inhibition on the growth of the promastigotes of Leishmania donovani at 17.5 uM concentration.
For test [29], the system named is Leishmania donovani. Put plainly: Percent inhibition on the growth of the promastigotes of Leishmania donovani at 3.5 uM concentration.
Test [30] deals with Leishmania donovani. The test is described as follows: Percent inhibition on the biosynthesis of DNA of promastigotes of Leishmania donovani at 3.5 uM concentration. Summed up: as §2
The test system of test [31] is Leishmania donovani. Put plainly: Percent inhibition on the biosynthesis of DNA of promastigotes of Leishmania donovani at 17.5 uM concentration. Summed up: as §2

Regarding `COC(=O)c1cc2c(cn1)[nH]c1ccccc12` [BETA-CCM], the IC50 in [1] was over 50 µM.

What is called inhibition is the change of the read-out against control, counted positive when it falls. Lower therefore signals a response near the control. Turning to `N/C(S)=N/N=C/c1ccccn1`, the inhibition in the test with Leishmania donovani [2] was 95%; in the test on Leishmania donovani [3], 50%; with Leishmania donovani [4], 53%; in the test with Leishmania donovani [5] it was 20%; in the test with Leishmania donovani [6], 56%; with Leishmania donovani [7], 78%. The inhibition in the test on Leishmania donovani [9] stood at 90%; with Leishmania donovani [11], 17%. The same molecule had an Imax in the test on Leishmania donovani [8] of 67 µM. Also, the IC50 in test [10] is 29 µM.

Take `CCOC(=O)c1cc2cc(/C=N/N=C(/N)S)[nH]cc-2n1`: the IC50 in test [1] was over 50 µM. This molecule gave a concentration for >99% irreversible growth inhibition in the test on Leishmania donovani [12] of over 75 µM.

For `N/C(S)=N/N=C/c1cc2c3ccccc3nc-2c[nH]1`, the inhibition amounted to 99.7% in the test with Leishmania donovani [13]; 34% in the test on Leishmania donovani [14]; 96% in the test with Leishmania donovani [15]; 7% with Leishmania donovani [16]; 81% with Leishmania donovani [17]; 37% in the test with Leishmania donovani [18]. The inhibition turned out to be 89% in the test with Leishmania donovani [19] and 90% in the test on Leishmania donovani [20]. In [1], the IC50 was 5 µM. The same molecule had a concentration for >99% irreversible growth inhibition with Leishmania donovani [12] of 40 µM.

As for `C/C(=N\N=C(\N)S)c1cc2c3ccccc3nc-2c[nH]1`, the inhibition in the test on Leishmania donovani [21] is 0.5%; in the test with Leishmania donovani [22] it was 98.7%; with Leishmania donovani [23], 36%; with Leishmania donovani [24], 52%; with Leishmania donovani [25], 95%; with Leishmania donovani [26], 25%. In addition, the inhibition was 36% in the test on Leishmania donovani [27]; 100% in the test on Leishmania donovani [28]; 68% with Leishmania donovani [29]; 0% with Leishmania donovani [30]; 99.6% with Leishmania donovani [31]. Besides, the IC50 in test [1] amounted to 2.5 µM. This molecule also registered a concentration for >99% irreversible growth inhibition in the test on Leishmania donovani [12] of 17.5 µM.

Turning to `N=C(N)c1ccc(OCCCCCOc2ccc(C(=N)N)cc2)cc1` [PENTAMIDINE], the IC50 in test [1] was 0.56 µM. The molecule further registered a concentration for >99% irreversible growth inhibition with Leishmania donovani [12] of 1.1 µM.

(Values after ChEMBL document CHEMBL1124490, “Hybrid molecules: growth inhibition of Leishmania donovani promastigotes by thiosemicarbazones of 3-carboxy-beta-carbolines” (J Med Chem, 1989).)
